Among the data in ChEMBL document CHEMBL1127081, “Synthesis of 2,4-disubstituted thiazoles and selenazoles as potential antifilarial and antitumor agents. 2. 2-Arylamido and 2-alkylamido derivatives of 2-amino-4-(isothiocyanatomethyl)thiazole and 2-amino-4-(isothiocyanatomethyl)selenazole” (J Med Chem, 1993) are Activity, GR and IC50 values, retold here.

Test [1] deals with Brugia pahangi. Kind of test: Compound tested for anti-filarial activity against adult worm of Brugia pahangi in jirds at 100 mg/kg x 5 days administered subcutaneously; No activity. Format: functional, organism-based. Also noted: dose 100 mg/kg.
In test [2] the test system is Acanthocheilonema viteae. Kind of test: Antifilarial activity against adult worm of A. viteae in jirds at 100 mg/kg x 5 days administered subcutaneously; No activity. Set-up: dose 100 mg/kg. Format: functional, organism-based.
Test [3] concerns L1210. Briefly: Screen growth rate of L1210 leukemic cells in the presence of compound at 100 uM expressed as percent of control. Format: functional, Mus musculus. The essentials: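 L1210 cells grown in static suspension at 38 °C in Fischer's medium with continuous 100 μM compound for 3 days. Growth rate = ratio of control to treated population doubling time, expressed as % of control; if growth slowed, the final rate over the 3-day period was used.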

Test [4] concerns L1210. Briefly: Compound was tested in vitro for antiproliferative activity against L1210 leukemic cells. Format: functional, cell-based. The note with it: Mus musculus. An outline of the steps: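 Mouse L1210 leukemia cells grown in static suspension culture at 38 °C in Fischer's medium. Cells were exposed continuously to a range of concentrations for 3 days. Growth rate = control doubling time / treated doubling time, as % of control; the final rate was used if growth slowed. IC50 = concentration reducing growth rate to 50% of control.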

For test [5], the target named is GMP synthase [glutamine-hydrolyzing] (Mus musculus, UniProt Q3THK7). Briefly: In vitro inhibitory activity against partially purified GMP synthetase in L1210 cells.
For test [6], the system named is L1210. Briefly: Compound was tested in vitro for antiproliferative activity against L1210 leukemic cells; No significant inhibition. Format: functional, cell-based, Mus musculus.

Active and inactive are the calls of the source. The rule behind the calls is not given here.

Sequence of GMP synthase [glutamine-hydrolyzing] (Q3THK7 whole entry): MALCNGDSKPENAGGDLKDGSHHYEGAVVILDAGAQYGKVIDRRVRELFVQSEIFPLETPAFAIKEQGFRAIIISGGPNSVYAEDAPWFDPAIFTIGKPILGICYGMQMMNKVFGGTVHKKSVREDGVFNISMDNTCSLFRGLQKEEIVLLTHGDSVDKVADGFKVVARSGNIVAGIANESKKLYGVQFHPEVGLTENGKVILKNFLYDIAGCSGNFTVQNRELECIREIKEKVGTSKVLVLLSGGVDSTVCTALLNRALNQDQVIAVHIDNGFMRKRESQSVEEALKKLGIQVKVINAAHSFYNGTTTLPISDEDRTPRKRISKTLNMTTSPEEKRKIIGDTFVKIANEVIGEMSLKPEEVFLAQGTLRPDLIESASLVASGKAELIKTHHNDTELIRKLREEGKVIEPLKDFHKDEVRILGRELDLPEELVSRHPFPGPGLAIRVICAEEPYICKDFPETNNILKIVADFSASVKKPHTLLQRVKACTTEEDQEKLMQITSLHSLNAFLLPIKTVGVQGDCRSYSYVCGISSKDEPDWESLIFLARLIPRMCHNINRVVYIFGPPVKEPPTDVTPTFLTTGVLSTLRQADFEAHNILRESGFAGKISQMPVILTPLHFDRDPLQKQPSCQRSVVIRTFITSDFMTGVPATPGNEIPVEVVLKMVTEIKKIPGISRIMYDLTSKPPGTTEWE

As for `CCC(=O)Nc1nc(CN=C=S)cs1`, the result in test [1] and in test [2] was inactive. Also, the GR in test [3] is listed as 0%. In test [4], the IC50 turned out to be 6.8 µM.

As to `CC(=O)Nc1nc(CCl)cs1`, the result in test [1] and in test [2] was inactive. For the same compound, in test [3], the GR is recorded as 75%. The IC50 in test [4] was over 100 µM.

Turning to `CC(=O)Nc1nc(CN=C=S)c[se]1`, the result in test [1] and in test [2] was inactive. The GR in test [3] stood at 14%. Moreover, in test [4], the IC50 was 30 µM.

For the compound `CC(C)(C)c1ccc(C(=O)Nc2nc(CN=C=S)cs2)cc1`, the outcome in test [1] and in test [2] was inactive. Further, the GR in test [3] was 72%. In addition, the IC50 in test [4] was over 100 µM.

As for `O=C(Nc1nc(CN=C=S)cs1)c1ccccc1`, the IC50 stood at 0.35 µM in test [5] and 0.2 µM in test [4]. For the same compound, the result in test [1] and in test [2] was inactive. In addition, in test [3], the GR was found to be 0%.

Turning to `Nc1nc(CN=C=S)cs1`, the result in test [1] and in test [2] was inactive. For the same compound, the GR in test [3] came to 0%. Further, in test [4], the IC50 was found to be 26 µM.

For `O=C(Nc1nc(CN=C=S)cs1)c1ccc(C(F)(F)F)cc1`, the result in test [1] and in test [2] was inactive. For the same compound, the GR in test [3] is on record as 0%. Moreover, in test [4], the IC50 was 0.5 µM.

Consider `O=C(Nc1nc(CN=C=S)cs1)C(F)(F)F`, for which the outcome in test [1] and in test [2] was inactive. In addition, in test [3], the GR is recorded as 20%.

For the compound `Nc1nc(CN=C=S)c[se]1`, the outcome in test [1] and in test [2] was inactive. Further, in test [3], the GR stood at 0%. Also, half-maximal inhibition in test [4] (IC50) required 21 µM.

For the compound `CC(C)(C)C(=O)Nc1nc(CN=C=S)c[se]1`, the result in test [1] and in test [2] was inactive. The GR in test [3] is reported as 0%. Also, the IC50 in test [4] was 18 µM.

For the compound `CC(C)C(=O)Nc1nc(CN=C=S)c[se]1`, the result in test [1] and in test [2] was inactive. Also, in test [3], the GR was determined as 0%. In test [4], this compound came in with an IC50 of 28 µM.

Consider `CC(=O)Nc1nc(CCl)c[se]1`, for which the result in test [1] and in test [2] was inactive. Further, the GR in test [3] is given as 65%. Besides, the IC50 in test [4] is over 100 µM.

On to `CC(C)(C)C(=O)Nc1nc(CN=C=S)cs1`, for which the result in test [1] and in test [2] was inactive. Also, the GR in test [3] is given as 28%. In test [4], the IC50 turned out to be 4.3 µM.

Turning to `O=C(Nc1nc(CN=C=S)cs1)c1ccc(Cl)cc1`, the outcome in test [1] and in test [2] was inactive. Also, in test [3], the GR was determined as 0%. Moreover, the IC50 in test [4] came out at 0.22 µM.

Take `CC(C)C(=O)Nc1nc(CN=C=S)cs1`: the outcome in test [1] and in test [2] was inactive. Besides, the GR in test [3] is 0%. In test [4], the IC50 stood at 8.2 µM.

Take `O=C(Nc1nc(CN=C=S)c[se]1)c1ccccc1`: the outcome in test [1] and in test [2] was inactive. In addition, the GR in test [3] is given as 13%. The compound further had an IC50 in test [4] of 0.9 µM.

Take `CCC(=O)Nc1nc(CN=C=S)c[se]1`: the result in test [1] and in test [2] was inactive. The GR in test [3] is recorded as 0%. In test [4], this compound displayed an IC50 of 3.5 µM.

For `O=C(Nc1nc(CN=C=S)cs1)c1ccc(F)cc1`, the outcome in test [1] and in test [2] was inactive. In addition, in test [3], the GR is on record as 0%. Besides, the IC50 in test [4] was 1.1 µM.

For `CC(=O)Nc1nc(CN=C=S)cs1`, the outcome in test [1] and in test [2] was inactive. In addition, the GR in test [3] is reported as 1%. Half-maximal inhibition in test [4] (IC50) was put at 5.2 µM.

Turning to `COc1ccc(C(=O)Nc2nc(CN=C=S)cs2)cc1`, the result in test [1] and in test [2] was inactive. Moreover, the GR in test [3] worked out at 0%. The compound further returned an IC50 in test [4] of 0.44 µM.

As for `O=C(Nc1nc(CCl)cs1)c1ccccc1`, the result in test [1] and in test [2] was inactive. In test [6], the IC50 entry is reported as “Not Active”. In test [3], the GR is on record as 100%.

For `O=C(Nc1nc(CN=C=S)cs1)c1ccc(Cl)c(Cl)c1`, the outcome in test [1] and in test [2] was inactive. For the same compound, the GR in test [3] was 0%. In test [4], this compound yielded an IC50 of 0.82 µM.

Regarding `O=C(Nc1nc(CCl)c[se]1)c1ccccc1`, the result in test [1] and in test [2] was inactive. For the same compound, the IC50 result in test [6] is “Not Active”. Further, the GR in test [3] worked out at 101%.

`Cc1ccc(C(=O)Nc2nc(CN=C=S)cs2)cc1`: the outcome in test [1] and in test [2] was inactive. Besides, in test [3], the GR stood at 25%. For the same compound, in test [4], the IC50 was 0.48 µM.

Consider `COC(=O)Nc1nc(CN=C=S)cs1`, for which the outcome in test [1] and in test [2] was inactive.

One may read the IC50 as the concentration that gives 50% inhibition.
